Results pooled from the literature.
Lines come from different studies, so protocols differ.
Target: Receptor-interacting serine/threonine-protein kinase 2 (RIPK2, Homo sapiens, UniProt O43353)

Nc1ncc2c(n1)-c1c([nH]c3ccc(C#CC4CC4)cc13)CCCC2  remaining binding (binding, competition with immobilised ligand; 1 µM): 100%
O=C(Nc1c[nH]nc1C(=O)NC1CCNCC1)c1cc(F)cc(F)c1  remaining binding (binding, competition with immobilised ligand; 1 µM): 53%
O=C(NCCCN1CCOCC1)c1ccc(Nc2ncc(Cl)c(-c3ccc(Cl)s3)n2)cc1  remaining binding (binding, competition with immobilised ligand; 1 µM): 100%
CN(C)c1nccc(-c2cnc3ncccn23)n1  remaining binding (binding; 1 µM): 98%
CNC(=O)[C@@H]1CC[C@@H](n2c(-c3ccc4cnccc4c3)nc3ccc(C(=O)NCc4cccc(C(N)=O)c4)cc32)C1  remaining binding (binding, competition with immobilised ligand; 1 µM): 100%
CN(C)C(=O)Cn1cc(-c2nc(C3(c4ccc(-c5cnc(N)nc5)cc4)CC3)no2)cn1  remaining binding (cell-free assay, competition with immobilised ligand; 1 µM): 100%
CN(CCCC(F)(F)F)c1nccc(-c2cnn3ncccc23)n1  remaining binding (binding; 1 µM): 89%
c1ccc(N2CCN(Cc3nc4ccccc4[nH]3)CC2)nc1  remaining binding (binding, competition with immobilised ligand; 1 µM): 100%
C=CC(=O)N1CCC(C(=O)NCC(=O)N2CCN(c3nc(-c4cnc(N)nc4C(F)F)nc(N4CCOCC4)n3)CC2)CC1  remaining binding (binding, competition with immobilised ligand; 1 µM): 100%
COc1ncc2cc3ccccc3nc2c1C#N  remaining binding (cell-free assay, competition with immobilised ligand; 5 µM): 100%
CN(C(=O)c1ccccc1)c1cc(N(C)c2ccc3c(c2)CCc2ccc(C(=O)NCCN4CCOCC4)cc2C3=O)ccc1F  remaining binding (cell-free assay, competition with immobilised ligand; 1 µM): 56%
O=C(c1ccc(Nc2nccc(-c3cc4ccccc4s3)n2)cc1)N1CCC(N2CCCC2)CC1  remaining binding (binding, competition with immobilised ligand; 1 µM): 79%
CN(c1nccc(-c2cnn3ncccc23)n1)C1CC1  remaining binding (binding; 1 µM): 87%
CCN1CCN(Cc2ccc(C(=O)Nc3ccc(C)c(Oc4ccc5c(c4)CC(=O)N5)c3)cc2C(F)(F)F)CC1  remaining binding (binding, competition with immobilised ligand; 1 µM): 100%
C[C@H]1CCN(c2nccc(-c3cnn4ncccc34)n2)C1  remaining binding (binding; 1 µM): 95%
CC(=O)C1=C(C)N(c2cccc(C(F)(F)F)c2)C(=O)N[C@@H]1c1ccc(C#N)nc1  remaining binding (cell-free assay, competition with immobilised ligand; 1 µM): 98.7%
CC1CCCN1c1nccc(-c2cnn3ncccc23)n1 (stereo not shown)  remaining binding (binding; 1 µM): 89%
O=C(c1ccc(Nc2ncc(Cl)c(-c3cc4ccccc4s3)n2)cc1)N1CCC(N2CCCC2)CC1  remaining binding (binding, competition with immobilised ligand; 1 µM): 98%
Cc1cc(NC(=O)c2cccc(S(F)(F)(F)(F)F)c2)cc(-n2ccn3nc(-c4cccnc4)cc23)c1  remaining binding (cell-free assay, competition with immobilised ligand; 1 µM): 88.6%
CN(C)c1nccc(-c2cnn3ncccc23)n1  remaining binding (binding; 1 µM): 100%
O=C(NC[C@@H]1[C@H]2CN(C(=O)OCc3cc(C(F)(F)F)cc(C(F)(F)F)c3)C[C@@H]12)c1ccc2[nH]nnc2c1  remaining binding (cell-free assay, competition with immobilised ligand; 1 µM): 64%
N[C@H]1CCN(c2nccc(-c3cnn4ncccc34)n2)C1  remaining binding (binding; 1 µM): 100%
